From ChEMBL document CHEMBL4261538, “Synthesis and molecular docking studies of xanthone attached amino acids as potential antimicrobial and anti-inflammatory agents” (Medchemcomm, 2017)

Tests used:
[1] = test system: Klebsiella pneumoniae; assay: Antibacterial activity against Klebsiella pneumoniae at 50 ug/ml incubated for 24 hrs by agar well diffusion method; assay type: functional; details: read-out: DIZ
In short: (§1)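 Bacteria grown in nutrient broth at 37 °C for 24 h, then subcultured at room temperature. Compounds dissolved in DMSO at 5 mg mL⁻¹ and 5–20 µL added to 6 mm wells, giving 25, 50, 75, 100 µg per well. Gentamicin was the positive control and DMSO the negative control. Plates held at 37 °C for 24 h, then inhibition zone diameter (mm) measured. Values are means of three determinations.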

[2] = test system: Aspergillus niger; assay: Antifungal activity against Aspergillus niger at 25 ug/ml incubated for 48 hrs by agar well diffusion method; assay type: functional; details: read-out: DIZ
In short: (§2)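 Compounds dissolved in DMSO at 5 mg mL⁻¹ and 5–20 µL added to 6 mm wells, giving 25, 50, 75, 100 µg per well. Bavistin was the positive control and DMSO the negative control. Plates incubated at 28 °C for 48 h, then inhibition zone diameter (mm) measured. Values are means of three determinations.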

[3] = test system: Klebsiella pneumoniae; assay: Antibacterial activity against Klebsiella pneumoniae at 25 ug/ml incubated for 24 hrs by agar well diffusion method; assay type: functional; details: read-out: DIZ; in short: as §1
[4] = test system: Candida albicans; assay: Antifungal activity against Candida albicans at 25 ug/ml incubated for 48 hrs by agar well diffusion method; assay type: functional; details: read-out: DIZ; in short: as §2
[5] = test system: Staphylococcus aureus; assay: Antibacterial activity against Staphylococcus aureus at 25 ug/ml incubated for 24 hrs by agar well diffusion method; assay type: functional; details: read-out: DIZ; in short: as §1
[6] = test system: Fusarium oxysporum; assay: Antifungal activity against Fusarium oxysporum at 25 ug/ml incubated for 48 hrs by agar well diffusion method; assay type: functional; details: read-out: DIZ; in short: as §2
[7] = test system: Escherichia coli; assay: Antibacterial activity against Escherichia coli at 75 ug/ml incubated for 24 hrs by agar well diffusion method; assay type: functional; details: read-out: DIZ; in short: as §1
[8] = test system: Staphylococcus aureus; assay: Antibacterial activity against Staphylococcus aureus at 50 ug/ml incubated for 24 hrs by agar well diffusion method; assay type: functional; details: read-out: DIZ; in short: as §1
[9] = test system: Staphylococcus aureus; assay: Antibacterial activity against Staphylococcus aureus at 75 ug/ml incubated for 24 hrs by agar well diffusion method; assay type: functional; details: read-out: DIZ; in short: as §1
[10] = test system: Fusarium oxysporum; assay: Antifungal activity against Fusarium oxysporum at 75 ug/ml incubated for 48 hrs by agar well diffusion method; assay type: functional; details: read-out: DIZ; in short: as §2
[11] = test system: Staphylococcus aureus; assay: Antibacterial activity against Staphylococcus aureus at 100 ug/ml incubated for 24 hrs by agar well diffusion method; assay type: functional; details: read-out: DIZ; in short: as §1
[12] = test system: Candida albicans; assay: Antifungal activity against Candida albicans at 75 ug/ml incubated for 48 hrs by agar well diffusion method; assay type: functional; details: read-out: DIZ; in short: as §2
[13] = test system: Candida albicans; assay: Antifungal activity against Candida albicans at 50 ug/ml incubated for 48 hrs by agar well diffusion method; assay type: functional; details: read-out: DIZ; in short: as §2
[14] = test system: Escherichia coli; assay: Antibacterial activity against Escherichia coli at 25 ug/ml incubated for 24 hrs by agar well diffusion method; assay type: functional; details: read-out: DIZ; in short: as §1
[15] = test system: Escherichia coli; assay: Antibacterial activity against Escherichia coli at 50 ug/ml incubated for 24 hrs by agar well diffusion method; assay type: functional; details: read-out: DIZ; in short: as §1
[16] = test system: Erythrocyte; assay: Anti-inflammatory activity in human RBC assessed as inhibition of hypotonic solution-induced hemolysis after 10 mins by spectrophotometric method; assay type: functional, cell-based
In short: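 Human blood (heparinized) washed with 0.9% saline, packed cells made into a 40% v/v stock in isotonic phosphate buffer (154 mM NaCl, 10 mM sodium phosphate, pH 7.4). Stock RBC mixed with hypotonic buffer (50 mM NaCl, 10 mM phosphate, pH 7.4) plus sample at 20–100 µg mL⁻¹.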

[17] = test system: Bacillus subtilis; assay: Antibacterial activity against Bacillus subtilis at 100 ug/ml incubated for 24 hrs by agar well diffusion method; assay type: functional; details: read-out: DIZ; in short: as §1
[18] = test system: Aspergillus niger; assay: Antifungal activity against Aspergillus niger at 100 ug/ml incubated for 48 hrs by agar well diffusion method; assay type: functional; details: read-out: DIZ; in short: as §2
[19] = test system: Aspergillus niger; assay: Antifungal activity against Aspergillus niger at 50 ug/ml incubated for 48 hrs by agar well diffusion method; assay type: functional; details: read-out: DIZ; in short: as §2
[20] = test system: Klebsiella pneumoniae; assay: Antibacterial activity against Klebsiella pneumoniae at 100 ug/ml incubated for 24 hrs by agar well diffusion method; assay type: functional; details: read-out: DIZ; in short: as §1
[21] = test system: Bacillus subtilis; assay: Antibacterial activity against Bacillus subtilis at 25 ug/ml incubated for 24 hrs by agar well diffusion method; assay type: functional; details: read-out: DIZ; in short: as §1
[22] = test system: Fusarium oxysporum; assay: Antifungal activity against Fusarium oxysporum at 50 ug/ml incubated for 48 hrs by agar well diffusion method; assay type: functional; details: read-out: DIZ; in short: as §2
[23] = test system: Candida albicans; assay: Antifungal activity against Candida albicans at 100 ug/ml incubated for 48 hrs by agar well diffusion method; assay type: functional; details: read-out: DIZ; in short: as §2
[24] = test system: Fusarium oxysporum; assay: Antifungal activity against Fusarium oxysporum at 100 ug/ml incubated for 48 hrs by agar well diffusion method; assay type: functional; details: read-out: DIZ; in short: as §2
[25] = test system: Bacillus subtilis; assay: Antibacterial activity against Bacillus subtilis at 50 ug/ml incubated for 24 hrs by agar well diffusion method; assay type: functional; details: read-out: DIZ; in short: as §1
[26] = test system: Escherichia coli; assay: Antibacterial activity against Escherichia coli at 100 ug/ml incubated for 24 hrs by agar well diffusion method; assay type: functional; details: read-out: DIZ; in short: as §1
[27] = test system: Bacillus subtilis; assay: Antibacterial activity against Bacillus subtilis at 75 ug/ml incubated for 24 hrs by agar well diffusion method; assay type: functional; details: read-out: DIZ; in short: as §1
[28] = test system: Klebsiella pneumoniae; assay: Antibacterial activity against Klebsiella pneumoniae at 75 ug/ml incubated for 24 hrs by agar well diffusion method; assay type: functional; details: read-out: DIZ; in short: as §1
[29] = test system: Aspergillus niger; assay: Antifungal activity against Aspergillus niger at 75 ug/ml incubated for 48 hrs by agar well diffusion method; assay type: functional; details: read-out: DIZ; in short: as §2

Row | SMILES | zone of inhibition at 50 µg/mL [1] [mm] | zone of inhibition at 25 µg/mL [2] [mm] | zone of inhibition at 25 µg/mL [3] [mm] | zone of inhibition at 25 µg/mL [4] [mm] | zone of inhibition at 25 µg/mL [5] [mm] | zone of inhibition at 25 µg/mL [6] [mm] | zone of inhibition at 75 µg/mL [7] [mm] | zone of inhibition at 50 µg/mL [8] [mm] | zone of inhibition at 75 µg/mL [9] [mm] | zone of inhibition at 75 µg/mL [10] [mm] | zone of inhibition at 100 µg/mL [11] [mm] | zone of inhibition at 75 µg/mL [12] [mm] | zone of inhibition at 50 µg/mL [13] [mm] | zone of inhibition at 25 µg/mL [14] [mm] | zone of inhibition at 50 µg/mL [15] [mm] | IC50 [16] [µg/mL] | zone of inhibition at 100 µg/mL [17] [mm] | zone of inhibition at 100 µg/mL [18] [mm] | zone of inhibition at 50 µg/mL [19] [mm] | zone of inhibition at 100 µg/mL [20] [mm] | further results
1 | CSCC[C@H](N)C(=O)Oc1ccc2c(=O)c3ccccc3oc2c1.Cl | 24 | 11 | 17 | 12 | 17 | 13 | 25 | 19 | 22 | 19 | 28 | 21 | 17 | 17 | 21 | 34 | 31 | 24 | 18 | 33 | zone of inhibition at 25 µg/mL [21]: 15 mm; zone of inhibition at 50 µg/mL [22]: 17 mm; zone of inhibition at 100 µg/mL [23]: 23 mm; zone of inhibition at 100 µg/mL [24]: 22 mm; zone of inhibition at 50 µg/mL [25]: 20 mm; zone of inhibition at 100 µg/mL [26]: 29 mm; zone of inhibition at 75 µg/mL [27]: 25 mm; zone of inhibition at 75 µg/mL [28]: 29 mm; zone of inhibition at 75 µg/mL [29]: 21 mm
2 | Cl.NCC(=O)Oc1ccc2c(=O)c3ccccc3oc2c1 | 22 | 7 | 17 | 9 | 10 | 7 | 21 | 15 | 19 | 14 | 23 | 16 | 11 | 12 | 17 | 70 | 26 | 17 | 10 | 30 | zone of inhibition at 25 µg/mL [21]: 10 mm; zone of inhibition at 50 µg/mL [22]: 10 mm; zone of inhibition at 100 µg/mL [23]: 20 mm; zone of inhibition at 100 µg/mL [24]: 17 mm; zone of inhibition at 50 µg/mL [25]: 15 mm; zone of inhibition at 100 µg/mL [26]: 24 mm; zone of inhibition at 75 µg/mL [27]: 21 mm; zone of inhibition at 75 µg/mL [28]: 27 mm; zone of inhibition at 75 µg/mL [29]: 14 mm
3 | CC(C)C[C@H](N)C(=O)Oc1ccc2c(=O)c3ccccc3oc2c1.Cl | 16 | 10 | 10 | 10 | 9 | 9 | 20 | 12 | 15 | 17 | 21 | 19 | 15 | 8 | 14 | 70 | 29 | 22 | 14 | 26 | zone of inhibition at 25 µg/mL [21]: 13 mm; zone of inhibition at 50 µg/mL [22]: 13 mm; zone of inhibition at 100 µg/mL [23]: 21 mm; zone of inhibition at 100 µg/mL [24]: 19 mm; zone of inhibition at 50 µg/mL [25]: 19 mm; zone of inhibition at 100 µg/mL [26]: 24 mm; zone of inhibition at 75 µg/mL [27]: 24 mm; zone of inhibition at 75 µg/mL [28]: 22 mm; zone of inhibition at 75 µg/mL [29]: 19 mm
4 | CC(C)[C@H](N)C(=O)Oc1ccc2c(=O)c3ccccc3oc2c1.Cl | 12 | 9 | 16 | 8 | 14 | 10 | 19 | 17 | 21 | 19 | 24 | 16 | 11 | 11 | 15 | 82 | 24 | 21 | 12 | 27 | zone of inhibition at 25 µg/mL [21]: 10 mm; zone of inhibition at 50 µg/mL [22]: 15 mm; zone of inhibition at 100 µg/mL [23]: 19 mm; zone of inhibition at 100 µg/mL [24]: 21 mm; zone of inhibition at 50 µg/mL [25]: 15 mm; zone of inhibition at 100 µg/mL [26]: 23 mm; zone of inhibition at 75 µg/mL [27]: 20 mm; zone of inhibition at 75 µg/mL [28]: 21 mm; zone of inhibition at 75 µg/mL [29]: 17 mm
